Measurements of several laboratories.
Protocols differ between the studies behind these lines.
Target: Alpha-2B adrenergic receptor (ADRA2B, Homo sapiens, UniProt P18089)
Tested at: 10 µM
Sequence (P18089 1-450, as in one of the studies): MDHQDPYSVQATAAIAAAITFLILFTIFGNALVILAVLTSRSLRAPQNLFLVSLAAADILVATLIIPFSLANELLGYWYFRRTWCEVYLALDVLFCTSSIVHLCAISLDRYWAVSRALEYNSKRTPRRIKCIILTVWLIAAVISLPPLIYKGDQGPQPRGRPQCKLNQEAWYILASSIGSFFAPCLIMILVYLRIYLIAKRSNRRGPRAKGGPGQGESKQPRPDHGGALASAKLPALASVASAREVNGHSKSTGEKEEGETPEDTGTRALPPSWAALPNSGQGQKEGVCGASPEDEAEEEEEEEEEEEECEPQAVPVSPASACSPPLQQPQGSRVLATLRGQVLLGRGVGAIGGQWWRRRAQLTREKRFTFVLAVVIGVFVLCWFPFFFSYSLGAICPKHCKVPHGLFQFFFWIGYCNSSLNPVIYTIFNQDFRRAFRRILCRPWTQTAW

| SMILES | effect on | method | inhibition [%] |
| --- | --- | --- | --- |
| O=C1c2ccccc2C(=O)N1CC#Cc1ccc2c(c1)C=C([N+](=O)[O-])C(C(F)(F)F)O2 (stereo not drawn) | ligand displacement | radioligand | 70 |
| COc1cc(NC(C)=O)c(Cl)cc1C(=O)Nc1nccs1 | cell-free assay |  | -12.7 |
| N#Cc1cc(Cn2c(N3CCCC3)nc3ccccc32)ccc1F | ligand displacement |  | 18.7 |
| Oc1cccc(Nc2nc(-c3ccc(F)cc3F)cs2)c1 | cell-free assay |  | -29.7 |
| O=C(NNS(=O)(=O)c1ccccc1F)c1cc(F)cc(-c2ccccn2)c1 | cell-free assay |  | -3.78 |
| CCCNc1nc2ccccc2n1Cc1ccc(Cl)cc1 | ligand displacement |  | 83 |
| CN(C)C(=O)Cn1cc(-c2nc(C3(c4ccc(-c5cnc(N)nc5)cc4)CC3)no2)cn1 | cell-free assay |  | -3.57 |
| O=[N+]([O-])C1=Cc2cc(I)ccc2OC1C(F)(F)F (stereo not drawn) | ligand displacement | radioligand | 66 |
| CCN(CC)c1ccc(C2Nc3ccc(C(=O)c4ccccc4)cc3NC3=C2C(=O)CC(C)(C)C3)cc1 (stereo not drawn) | ligand displacement | radioligand | -8 |
